Consider 1 molecule from ChEMBL document CHEMBL5331127, “Discovery of ARD-2051 as a Potent and Orally Efficacious Proteolysis Targeting Chimera (PROTAC) Degrader of Androgen Receptor for the Treatment of Advanced Prostate Cancer” (J Med Chem, 2023).

Active and inactive are the calls of the source. The rule behind the calls is not given here.

The subject of series [1] is VCaP. Description: Induction of androgen receptor degradation in human VCaP cells at 100 nM pretreated with MG132 for 2 hrs followed by compound addition and 3 hrs by Western blot analysis. Conditions: time 5.0 hrs. In kind it is functional, cell-based. A digest of the protocol: (§1)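 LNCaP or VCaP cells pretreated 2 h with DMSO, ARi-12 (10 μM), thalidomide (10 μM), MG-132 (3 μM) or MLN4924 (0.5 μM), then given degrader at 100 nM for 3 h. AR measured by Western blot with GAPDH as loading control.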

The target in series [2] is T1, Androgen receptor (Homo sapiens) (UniProt P10275).
T1 sequence (whole entry): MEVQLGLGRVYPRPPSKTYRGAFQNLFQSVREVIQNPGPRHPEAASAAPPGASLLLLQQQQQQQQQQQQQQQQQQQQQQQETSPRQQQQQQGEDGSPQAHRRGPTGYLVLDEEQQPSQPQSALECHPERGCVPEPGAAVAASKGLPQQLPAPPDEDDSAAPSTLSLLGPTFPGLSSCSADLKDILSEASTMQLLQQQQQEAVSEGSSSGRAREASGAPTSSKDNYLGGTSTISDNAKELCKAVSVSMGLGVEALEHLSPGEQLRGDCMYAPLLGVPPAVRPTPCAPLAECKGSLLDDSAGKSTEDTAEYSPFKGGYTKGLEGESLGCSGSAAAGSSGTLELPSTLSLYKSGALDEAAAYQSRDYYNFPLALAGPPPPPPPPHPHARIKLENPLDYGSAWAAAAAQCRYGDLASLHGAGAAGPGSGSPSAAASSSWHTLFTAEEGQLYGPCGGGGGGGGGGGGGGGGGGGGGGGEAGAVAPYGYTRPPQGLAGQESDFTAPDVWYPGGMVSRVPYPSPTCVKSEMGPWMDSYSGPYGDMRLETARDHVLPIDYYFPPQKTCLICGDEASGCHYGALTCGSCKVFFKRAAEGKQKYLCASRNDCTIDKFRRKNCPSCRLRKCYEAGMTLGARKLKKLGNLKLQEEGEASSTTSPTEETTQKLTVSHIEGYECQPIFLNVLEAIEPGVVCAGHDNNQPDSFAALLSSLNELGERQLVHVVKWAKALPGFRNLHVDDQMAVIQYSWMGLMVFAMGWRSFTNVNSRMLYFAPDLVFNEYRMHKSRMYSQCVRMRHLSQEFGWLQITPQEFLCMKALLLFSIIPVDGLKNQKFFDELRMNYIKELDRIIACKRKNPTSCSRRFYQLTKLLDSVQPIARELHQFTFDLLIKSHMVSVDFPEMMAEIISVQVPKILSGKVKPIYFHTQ
Description: Induction of androgen receptor degradation in human VCaP cells at 0.1 uM after 24 hrs by Western blotting analysis relative to control. In kind it is cell-based. A digest of the protocol: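 VCaP cells treated for 24 h at 10, 100 or 1000 nM. AR protein measured by Western blotting.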

Series [3] can be described thus: Plasma protein binding in monkey at 1 uM after 5 hrs by equilibrium dialysis based LC-MS/MS analysis. Conditions: rhesus monkey. In kind it is ADME, cell-free, Macaca mulatta. A digest of the protocol:
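Equilibrium dialysis of pooled plasma of each species spiked at 1 μM against 0.1 M sodium phosphate, pH 7.4. 5 h at 37 °C with shaking at 60 rpm. Both sides matrix-matched, ACN/IS quench, LC/MS. % bound = 100 − (buffer/plasma peak-area ratio × 100); recovery also calculated. Warfarin as reference.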

Series [4] deals with VCaP. Description: Induction of androgen receptor degradation in human VCaP cells at 100 nM pretreated with ARi-12 for 2 hrs followed by compound addition and 3 hrs by Western blot analysis. In kind it is functional, cell-based. Conditions: time 5.0 hrs. A digest of the protocol:
as §1

Series [5] can be described thus: Half life in Sprague-Dawley rat at 1 mg/kg, iv measured upto 24 hrs by LC-MS/MS analysis. In kind it is ADME, organism-based. Conditions: in vivo. A digest of the protocol: (§2)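 Male ICR mice (2 mg/kg), male SD rats (1 mg/kg) or male Beagle dogs (1 mg/kg) given a single intravenous dose in 10% PEG400 + 90% PBS adjusted to pH 8.0 with NaOH.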
Series [6] in a line: Drug concentration in ICR mouse plasma at 10 mg/kg, po measured after 24 hrs. In kind it is ADME, organism-based. A digest of the protocol: (§3)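 Mice given a single 10 mg/kg dose by oral gavage, 3 mice per time point. Plasma drug levels measured at 1, 3, 6 and 24 h; mean ± SD reported.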
Series [7] has as its system LNCaP. Description: Growth inhibition in human LNCaP cells incubated for 4 days by WST-8 assay relative to control. In kind it is functional. Conditions: time 4 day. A digest of the protocol:
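LNCaP cells grown in RPMI 1640 with 10% FBS, treated for 4 days. Viability read by WST-8 assay.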

A short description of series [8]: Metabolic stability in monkey plasma assessed as half life at 1 uM measured upto 120 mins by LC-MS/MS analysis. The following applies: rhesus monkey, 2 h. In kind it is ADME, cell-free, Macaca mulatta. A digest of the protocol:
(§4)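 Compound at 1 μM final in pre-warmed plasma of each species, 37 °C for up to 2 h. ACN/IS quench at 0, 5, 15, 30, 60 and 120 min; LC/MS. Procaine as reference (benfluorex for rat). t1/2 = 0.693/slope of ln(fraction remaining) versus time.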

Series [9] can be described thus: Half life in ICR mouse at 2 mg/kg, iv measured upto 24 hrs by LC-MS/MS analysis. In kind it is ADME, organism-based. The following applies: in vivo. A digest of the protocol:
as §2

Series [10] can be described thus: Metabolic stability in rat plasma assessed as half life at 1 uM measured upto 120 mins by LC-MS/MS analysis. In kind it is ADME, cell-free. Conditions: 2 h. A digest of the protocol: as §4
The nature of series [11]: Metabolic stability in human hepatocytes assessed as half life at 1 uM measured upto 120 mins in presence of NADPH by LC-MS/MS analysis. In kind it is ADME, cell-based, Hepatocyte. Conditions: 2 h.
Series [12] is described as follows: Clearance in ICR mouse at 2 mg/kg, iv measured upto 24 hrs by LC-MS/MS analysis. In kind it is ADME, organism-based. The following applies: in vivo. A digest of the protocol: as §2
Series [13] is described as follows: Drug concentration in ICR mouse plasma at 10 mg/kg, po measured after 3 hrs. In kind it is ADME, organism-based. A digest of the protocol:
as §3

Series [14] is described as follows: Volume of distribution at steady state in Sprague-Dawley rat at 1 mg/kg, iv measured upto 24 hrs by LC-MS/MS analysis. In kind it is ADME, organism-based. Conditions: in vivo.
The subject of series [15] is LNCaP. Description: Downregulation of KLK3 gene expression in human LNCaP cells incubated for 24 hrs by qRT-PCR analysis. In kind it is functional, cell-based. Conditions: dose 0.03-30 nM. A digest of the protocol: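 LNCaP cells (RPMI 1640) or VCaP cells (DMEM Glutamax), both with 10% FBS, treated for 24 h. KLK3 mRNA measured by qRT-PCR and calculated by the comparative CT method against GAPDH and vehicle.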

Series [16] deals with Mus musculus. In words: In vivo induction of androgen receptor degradation in human VCaP cells xenografted in CB17 SCID mouse assessed as reduction in FKBP5 mRNA level at 12.5 mg/kg, po measured after 6 to 24 hrs by qRT-PCR analysis. In kind it is functional, organism-based. Conditions: time 6-24 hrs.
Series [17] relates to VCaP. In words: Antitumor activity against human VCaP cells xenografted in CB17 SCID mouse assessed as tumor growth inhibition at 3.75 mg/kg, po administered for 21 days. In kind it is functional. Conditions: 504 h, time 21 day, read-out: TGI. A digest of the protocol: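 SCID mice bearing VCaP xenografts dosed by oral gavage once daily for 21 days at 3.75, 7.5, 12.5 or 25 mg/kg. Tumour growth inhibition calculated against vehicle-treated mice at the end of treatment; body weight monitored.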

Regarding `C[C@H]1CC2(CCN(c3ccc(C(=O)N4CCN(C5CN(c6ccc7c(c6)C(=O)N(C6CCC(=O)NC6=O)C7=O)C5)CC4)cc3)CC2)CN1c1ccc(C#N)c(Cl)c1` (some centres not stated), the result in series [1] and in series [4] was inactive. The figures for the Activity in [2] and in [15] were over 95% and “Dose-Dependent Effect”, respectively. The molecule also returned a PPB in series [3] of 99.2%. Besides, the t1/2 in series [5] was 2.1 h; in [8], over 2 h; in [9] it was 5 h; in series [10], over 2 h; in [11], over 2 h. The concentration at 24 h in series [6] came to 77 ng/mL. Further, in [7], the Imax is on record as 100%. The same molecule registered a clearance in series [12] of 3.7 mL/min/kg. Besides, the concentration at 3 h in series [13] was determined as 664 ng/mL. In series [14], the distribution volume (Vdss) turned out to be 1.3 L/kg. For the same molecule, the result in series [16] was Active. In addition, the inhibition in vivo at 3.75 mg/kg in [17] was determined as 44%.
